High-throughput results (PubChem BioAssay)
SENP1 FRET inh – SENP1 (human) catalytic domain inhibition | recombinant SENP1 catalytic domain, CyPet-SUMO1-YPet FRET cleavage | Q9P0U3 | inhibition, % at 10 µM | 360,000 compounds, 0.21% hits;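 active = inhibition at least 30% at 10 µM, raw YFP signal under a set limit, fluorescence ratio 0.5 to 1.5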;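 also: 0% = enzyme with DMSO and 100% = no enzyme wells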
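Test system: recombinant human SENP1 catalytic domain, His6-tagged / Medium: pH 8 Tris buffer with EDTA, NaCl, BME, BSA, NP40, catalase / Also added: SUMO1 FRET substrate flanked by Cypet and Ypet, 25 nM / Times: 50 min reaction at room temperature / Signal: FRET, CFP and YFP emission / Control set: no-enzyme low control and enzyme-plus-DMSO high control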
SENP6 block – SENP6 protease inhibition. Recombinant SENP6 catalytic domain, aminoluciferin luminescence. AID 2599. 330,000 compounds, 1.8% hits. inhibition, % at 10 µM;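 active = inhibition above about 50% at the single tested dose, limit read from the data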;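 also: plate controls were DMSO wells with enzyme for no effect and DMSO wells lacking enzyme for full effect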
Target sequence (Q9GZR1 628-1112 limits assumed): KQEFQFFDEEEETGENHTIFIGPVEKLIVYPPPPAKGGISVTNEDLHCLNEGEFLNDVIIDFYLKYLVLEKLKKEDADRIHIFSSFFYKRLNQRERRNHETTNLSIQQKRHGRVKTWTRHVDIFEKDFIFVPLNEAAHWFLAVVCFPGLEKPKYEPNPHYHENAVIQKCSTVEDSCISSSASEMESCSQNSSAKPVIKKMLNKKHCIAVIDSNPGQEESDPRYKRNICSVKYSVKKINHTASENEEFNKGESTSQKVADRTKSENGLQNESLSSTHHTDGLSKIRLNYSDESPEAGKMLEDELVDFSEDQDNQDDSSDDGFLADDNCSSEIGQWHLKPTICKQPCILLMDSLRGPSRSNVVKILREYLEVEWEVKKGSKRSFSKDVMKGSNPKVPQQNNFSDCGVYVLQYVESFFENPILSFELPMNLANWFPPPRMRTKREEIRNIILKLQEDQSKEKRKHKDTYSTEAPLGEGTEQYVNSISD
SENP7 inh – SENP7 protease inhibition. Q9BQF6. recombinant SENP7, Z-RLRGG-aminoluciferin luminescence, 40 min. inhibition, % at 5 µM. 330,000 compounds, 1.5% hits. AID 434973;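 active = inhibition above about 50% at the single test dose, limit read from the data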;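 also: plate controls were DMSO with enzyme for no effect and no enzyme buffer wells for full effect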
Apaf-1 inh – human Apaf-1 inhibition | reconstituted apoptosome caspase-3 activity, DEVD-Rh110 fluorescence | inhibition, % at 20 µM | 330,000 compounds, 0.71% hits | AID 489030; active = inhibition of at least 40% at 20 µM;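 also: plate controls were DMSO wells for no effect and DEVD-CHO caspase inhibitor wells for full effect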
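Assay system: Apoptosome proteins | Medium: pH 7.5 Hepes buffer with CHAPS, BSA, DTT | Also added: Cytochrome c and DEVD-Rh110 substrate | Times: 30 min plus 50 min, RT | Detection: Rhodamine 110 fluorescence at Ex 480/Em 540 nm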
SENP8 block-1 – blocks the human protease SENP8. 330,000 compounds, 1.2% hits. Q96LD8. purified SENP8, Z-RLRGG-aminoluciferin cleavage, luminescence. inhibition, % at 10 µM. AID 2540; in the data active = inhibition above about 50%
SENP8 block-2 – inhibitors of human SENP8 protease | Q96LD8 | recombinant SENP8, Nedd8 substrate fluorescence | inhibition, % at 20 µM | 360,000 compounds, 0.64% hits; in the data active = inhibition mostly above about 40%, no sharp cut-off; inactive = mostly below about 27%
SENP8 conf – human SENP8 inhibition, confirmed; shares compounds with SENP7 inh; Recombinant SENP8, Z-RLRGG-aminoluciferin luminescence, 60 min; inhibition, % at 12.5 µM; 6,200 compounds, 40% hits; AID 488912;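 active = mean inhibition across replicates above about 50%, limit read from the data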
SENP6 confirm – human SENP6 inhibition, confirmed. AID 488915. recombinant SENP6, Z-RLRGG-aminoluciferin luminescence. 6,200 compounds, 58% hits. inhibition, % at 12.5 µM. shares compounds with SENP7 inh
SENP7 confirm – human SENP7 inhibition, confirmed | shares compounds with SENP7 inh | recombinant SENP7, Z-RLRGG-aminoluciferin luminescence, 40 min | inhibition, % at 12.5 µM | 6,200 compounds, 69% hits | AID 488917
Casp3 SENP sel – selectivity test for SENP inhibitors: human caspase-3 inhibition; inhibition, % at 12.5 µM; AID 488918; purified caspase-3, Z-DEVD-aminoluciferin luminescence, 60 min; 6,200 compounds, 60% hits; shares compounds with SENP7 inh;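 active = mean inhibition above about 50%, limit read from the data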;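 also: plate controls were enzyme with DMSO for no effect and wells without caspase-3 for full effect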
Luc interf – interferes with luciferase luminescence in SENP counter-screen; shares compounds with SENP7 inh; Pre-incubated SENP8/Z-RLRGG-aminoluciferin, luciferase luminescence interference; inhibition, % at 12.5 µM; 6,200 compounds, 39% hits; AID 488919;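 active = mean inhibition above about 50% when retested at one dose, limit read from the data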;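 also: plate controls were DMSO wells with completed reaction for no effect and substrate without enzyme for full effect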
Starred values were filed as active, the others as inactive; i = inactive; . = no result given. An excerpt weighted towards active compounds, which were near 2.9% of everything screened.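 The calls were made as follows, unless noted: active = mean inhibition above about 50% in the one-dose retest (limit read from the data); inactive = the rest.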

SMILES	SENP1 FRET inh	SENP6 block	SENP7 inh	Apaf-1 inh	SENP8 block-1	SENP8 block-2	SENP8 conf	SENP6 confirm	SENP7 confirm	Casp3 SENP sel	Luc interf
C/C(=N\NC(=O)c1ccccc1O)c1c(O)cc(C)oc1=O	-3	81*	69*	-16	62*	-73	13	6	1	-3	-2
CC(/C=N/NC(=O)c1ccccc1C)=C\c1ccccc1	2	2	8	-7	3	15	.	.	.	.	.
COc1ccc(CN2CCNC(=O)C2CC(=O)NCCC2=CCCCC2)c(F)c1 (stereo unspecified)	-22	17	0	24	-1	-39	.	.	.	.	.
COc1nc(N)nc(N)c1NS(=O)(=O)c1ccc(C)cc1	2	-14	-7	-15	-9	10	.	.	.	.	.
COc1ccccc1-c1noc2c1C(=O)N(Cc1cn(Cc3ccccc3)nn1)CC2	0	.	.	.	.	18	.	.	.	.	.
O=C(N/C(=C/c1cccc(Br)c1)C(=O)N1CCOCC1)c1ccco1	3	.	.	.	.	16	.	.	.	.	.
COc1ccc(NC(=O)N2CCc3ccccc32)cc1	4	95*	96*	-2	86*	13	93*	93*	99*	94*	91*
N#C/C(=C(/O)c1ccc(-c2cccc([N+](=O)[O-])c2)o1)c1nc2ccccc2s1	-20	97*	25	15	93*	-23	13	26	18	4	9
c1cncc(-c2nc3cc4ccccc4cc3[nH]2)c1	-14	90*	1	-14	89*	-263	87*	89*	100*	88*	62*
COc1ccc(-c2cccc(C(=O)Nc3cccc(C(=O)O)c3)c2)cc1	1	84*	59*	4	53*	0	69*	83*	96*	20	77*
Cc1ccccc1S(=O)(=O)NC(=O)C1(C)CCN1C(=O)c1cccc(F)c1 (stereo unspecified)	2	.	.	.	.	21	.	.	.	.	.
CCCCc1ccc(NC(=S)NCc2cccc(OC)c2)cc1	-1	6	12	22	-2	8	.	.	.	.	.
CCOc1ccc(/C=C/C2=NNC(=O)CC2)cc1	1	70*	74*	7	55*	-5	-24	52*	88*	86*	68*
COc1cccc(Nc2n[nH]c(=S)s2)c1	1	7	4	11	0	18	.	.	.	.	.
CC1(C)Cc2c(sc(NC(=O)c3ccccc3)c2C(=O)O)CO1	-2	-16	44	0	64*	-49	77*	69*	86*	82*	59*
Cc1ccnc(NC(=O)c2ccc(OCC3CCCO3)cc2)c1 (stereo unspecified)	-1	84*	83*	0	75*	5	82*	82*	97*	94*	61*
O=C(CSc1nc2ccccc2[nH]1)c1ccccc1F	-2	57*	47	2	33	3	51*	44	81*	63*	62*
O=C1C2C3CC(C2C(=O)N1c1cccc(Cl)c1)[C@H](O)C3O (stereo partly specified)	1	-1	2	-26	4	36	.	.	.	.	.
Cc1cc(C)c(C(=O)COC(=O)[C@H](C)Nc2ccc(C(F)(F)F)cc2[N+](=O)[O-])c(C)c1	0	-1	-1	12	-3	14	.	.	.	.	.
C=CCOC(=O)Nc1nc(CCNC(=O)OCc2ccccc2)c(C(=O)OC)s1	-2	.	.	.	.	14	.	.	.	.	.
CN=c1scc(-c2ccccc2F)n1/N=C/c1ccc[nH]1	-19	-16	0	11	91*	-13	98*	100*	103*	96*	97*
CC(C)=CCC/C(C)=C/CC/C(C)=C/CC/C(C)=C/CC1=C(C)C(=O)c2ccccc2C1=O	-27	13	5	26	9	-20	.	.	.	.	.
CC(=O)N(C)c1ccc(NC(=S)Nc2cccc3ccccc23)cc1	-23	68*	47	21	59*	-423	-22	-10	3	-3	-1
Oc1ccc(F)cc1-c1cc(-c2ccc3c(c2)OCCO3)n[nH]1	0	88*	75*	11	84*	11	88*	88*	100*	59*	57*
CCS/C(N)=N/N=C/c1cc(C)ccc1O	-1	71*	51*	-3	47	26	62*	62*	87*	62*	29
SMILES	SENP1 FRET inh	SENP6 block	SENP7 inh	Apaf-1 inh	SENP8 block-1	SENP8 block-2	SENP8 conf	SENP6 confirm	SENP7 confirm	Casp3 SENP sel	Luc interf
N#C/C(=C(/O)COc1ccccc1)c1nc2ccccc2s1	2	1	-1	2	29	5	.	.	.	.	.
CCC(C)NC(=O)C1CCC(CNS(=O)(=O)c2cccc3nsnc23)CC1 (stereo unspecified)	2	-17	10	6	6	10	.	.	.	.	.
NC(=O)c1ccc(-c2noc(-c3ccccc3F)n2)cc1	2	74*	77*	1	66*	16	36	63*	77*	69*	20
O=C(O)c1ccc(-c2nc(-c3ccc(Cl)c(Cl)c3)cs2)cc1	1	86*	79*	6	74*	-95	90*	92*	94*	72*	68*
NC(Cc1ccc(F)cc1)c1csc(Nc2ccc(C(F)(F)F)cn2)n1 (stereo unspecified)	-5	.	.	.	.	-68	.	.	.	.	.
COc1ccccc1C(=O)NC(=O)Nc1cccc(Cl)c1	0	79*	85*	12	82*	20	44	36	40	42	30
Cc1occc1C(=O)N/N=C/c1cccs1	3	67*	83*	-15	62*	6	72*	72*	91*	91*	74*
O=C(CSc1ccc(-c2ccc(F)cc2)nn1)N1CCCCC1	2	68*	63*	10	29	13	38	38	78*	80*	58*
